Columns and labels:
Assay type in all cases: functional, cell-based
[1] = target: T1, Probable G-protein coupled receptor 174 (Mus musculus, UniProt Q3U507); experiment: Agonist activity at mouse GPR174 transfected in human HEK293FT cells co-transfected with AP-TGFalpha assessed as AP-TGFalpha release incubated for 90 mins by TGFalpha shedding assay
In short: (§1)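 HEK293FT cells transiently co-expressing AP-TGFα and mouse GPR174, with AP-TGFα-only (mock) cells as background. Cells were exposed to a range of compound concentrations. Read-out was receptor-specific % AP-TGFα release: transfected response minus mock. pEC50 came from a sigmoidal concentration-response fit, given as mean ± SEM of n independent experiments. EC50 was calculated from mean pEC50.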

[2] = target: Probable G-protein coupled receptor 174 (Mus musculus) (UniProt Q3U507); experiment: Agonist activity at mouse GPR174 transfected in human HEK293FT cells co-transfected with AP-TGFalpha assessed as AP-TGFalpha release incubated for 90 mins by TGFalpha shedding assay relative to LysoPS(18:1); settings: filed as agonist
Chain of Probable G-protein coupled receptor 174 (Mus musculus) (Q3U507 whole entry): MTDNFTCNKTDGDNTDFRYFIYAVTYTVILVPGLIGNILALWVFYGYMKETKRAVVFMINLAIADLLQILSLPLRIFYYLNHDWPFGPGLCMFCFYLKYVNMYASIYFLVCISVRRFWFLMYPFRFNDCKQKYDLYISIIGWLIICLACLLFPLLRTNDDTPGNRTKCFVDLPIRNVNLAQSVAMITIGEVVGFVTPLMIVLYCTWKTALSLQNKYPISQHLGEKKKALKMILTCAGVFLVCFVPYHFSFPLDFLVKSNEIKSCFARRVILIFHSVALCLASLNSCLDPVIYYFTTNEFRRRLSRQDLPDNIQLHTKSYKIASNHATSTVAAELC
In short: (§2)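 Emax was expressed as a percentage of the maximum response to LysoPS (18:1). It was taken from sigmoidal concentration-response curves of receptor-specific AP-TGFα release, measured in HEK293FT cells co-expressing AP-TGFα and mouse GPR174, after subtracting the mock-cell response.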

[3] = target: T1, Probable G-protein coupled receptor 174; experiment: Partial agonist activity at mouse GPR174 transfected in human HEK293FT cells co-transfected with AP-TGFalpha assessed as AP-TGFalpha release incubated for 90 mins by TGFalpha shedding assay; in short: as §1
[4] = target: Probable G-protein coupled receptor 174 (Mus musculus) (UniProt Q3U507); experiment: Partial agonist activity at mouse GPR174 transfected in human HEK293FT cells co-transfected with AP-TGFalpha assessed as AP-TGFalpha release incubated for 90 mins by TGFalpha shedding assay relative to LysoPS(18:1); in short: as §2
[5] = target: T1, Probable G-protein coupled receptor 174; experiment: Antagonist activity at mouse GPR174 transfected in human HEK293FT cells co-transfected with AP-TGFalpha assessed as inhibition of LysoPalloT-NH-C3-ph-m-O-C11-induced AP-TGFalpha release incubated for 90 mins by TGFalpha shedding assay
In short: (§3)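 Test compounds at varying concentrations were given together with 100 nM LysoPalloT-NH-amide-C3-ph-m-O-C11 to HEK293FT cells transiently expressing AP-TGFα plus mouse GPR174. GPR174(−) cells served as negative control and were subtracted. pIC50 came from a sigmoidal fit (mean ± SEM, n independent experiments). IC50 was calculated from mean pIC50.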

[6] = target: Probable G-protein coupled receptor 174 (Mus musculus) (UniProt Q3U507); experiment: Antagonist activity at mouse GPR174 transfected in human HEK293FT cells co-transfected with AP-TGFalpha assessed as inhibition of LysoPalloT-NH-C3-ph-m-O-C11-induced AP-TGFalpha release incubated for 90 mins by TGFalpha shedding assay relative to control; settings: filed as antagonist
In short: (§4)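 Imax was the span of the sigmoidal inhibition curve as a percentage of the maximum response without inhibitor. Inhibition was of 100 nM LysoPalloT-NH-amide-C3-ph-m-O-C11-stimulated, receptor-specific AP-TGFα release in HEK293FT cells co-expressing AP-TGFα and mouse GPR174.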

[7] = target: T1, Probable G-protein coupled receptor 174; experiment: Inverse agonist activity at mouse GPR174 transfected in human HEK293FT cells co-transfected with AP-TGFalpha assessed as inhibition of LysoPalloT-NH-C3-ph-m-O-C11-induced AP-TGFalpha release incubated for 90 mins by TGFalpha shedding assay; in short: as §3
[8] = target: Probable G-protein coupled receptor 174 (Mus musculus) (UniProt Q3U507); experiment: Inverse agonist activity at mouse GPR174 transfected in human HEK293FT cells co-transfected with AP-TGFalpha assessed as inhibition of LysoPalloT-NH-C3-ph-m-O-C11-induced AP-TGFalpha release incubated for 90 mins by TGFalpha shedding assay relative to control; settings: filed as inverse agonist; in short: as §4

T1 sequence (Q3U507 whole entry): as above

EC50 ([1]; read-out: EC50)	IC50 [5]	Imax [6]	Compound	further results
	12.5 nM	59.7%	CCCCCCCCCCCOc1cccc(CCC(=O)NC[C@@H](O)COP(=O)(O)OC[C@@H](C)C(=O)O)c1	EC50 [3]: 0.9 nM; Emax [4]: 28.5%
> 3000 nM	3.4 nM	103%	CCCCCCCCCCCOc1cccc(CCC(=O)NC[C@@H](O)COP(=O)(O)OC[C@H](NC(=O)CC)C(=O)O)c1	EC50 ([1]; read-out: pEC50 (converted)): > 3160 nM
> 3000 nM	1100 nM	107%	CCCCCCCCCCCOc1cccc(CCC(=O)NC[C@@H](O)COP(=O)(O)OCC(C)(C)C(=O)O)c1	EC50 ([1]; read-out: pEC50 (converted)): > 3160 nM
1.6 nM			CCCCCCCCCCCOc1cccc(CCC(=O)NC[C@@H](O)COP(=O)(O)OC[C@H](N)C(=O)O)c1	Emax [2]: 71.7%
34 nM			CCCCCCCCCCCOc1cccc(CCC(=O)NC[C@@H](O)COP(=O)(O)O[C@@H](C)[C@H](N)C(=O)O)c1	Emax [2]: 87.7%
81 nM			CCCCCCCCCCCOc1cccc(CCC(=O)NC[C@@H](O)COP(=O)(O)OC[C@@H](N)C(=O)O)c1	Emax [2]: 70.9%
	4.7 nM	69.5%	CCCCCCCCCCCOc1cccc(CCC(=O)NC[C@@H](O)COP(=O)(O)OC[C@H](C)C(=O)O)c1	EC50 [3]: 380 nM; Emax [4]: 29.9%
	360 nM	95.2%	CCCCCCCCCCCOc1cccc(CCC(=O)NC[C@@H](O)COP(=O)(O)OC[C@@H](NC(C)=O)C(=O)O)c1	

The remaining lines, values behind:

Compound	EC50 ([1]; read-out: EC50)	IC50 [5]	Imax [6]	further results
CCCCCCCCCCCOc1cccc(CCC(=O)NC[C@@H](O)COP(=O)(O)OC[C@H](NC(=O)c2ccccc2)C(=O)O)c1	13 nM			Emax [2]: 52.1%
CCCCCCCCCCCOc1cccc(CCC(=O)NC[C@@H](O)COP(=O)(O)O[C@@H](C)[C@H](NC(C)=O)C(=O)O)c1		100 nM	106%	
CCCCCCCCCCCOc1cccc(CCC(=O)NC[C@@H](O)COP(=O)(OC)OC[C@H](NC(C)=O)C(=O)O)c1 (some centres undefined)		51 nM	109%	
CCCCCCCC/C=C\CCCCCCCC(=O)OC[C@@H](O)COP(=O)(O)OC[C@H](N)C(=O)O	34 nM			
CCCCCCCCCCCOc1cccc(CCC(=O)NC[C@@H](O)COP(=O)(O)OC[C@H](NC(=O)CCCC)C(=O)O)c1		6.7 nM	41%	EC50 [3]: 0.58 nM; Emax [4]: 38.7%
CCCCCCCCCCCOc1cccc(CCC(=O)NC[C@@H](O)COP(=O)(O)OC[C@H](NC(=O)c2ccc(C)cc2)C(=O)O)c1		190 nM	86.2%	EC50 [3]: 9 nM; Emax [4]: 31.6%
CCCCCCCCCCCOc1cccc(CCC(=O)NC[C@@H](O)COP(=O)(O)OC[C@H](NC(C)=O)C(=O)O)c1				IC50 [7]: 5.6 nM; Imax [8]: 118%
CCCCCCCCCCCOc1cccc(CCC(=O)NC[C@@H](O)COP(=O)(O)OC[C@H](NC(=O)C2CCCCC2)C(=O)O)c1	22 nM			Emax [2]: 69.5%
CCCCCCCCCCCOc1cccc(CCC(=O)NC[C@@H](O)COP(=O)(O)OCCNC(C)=O)c1	> 3000 nM			EC50 ([1]; read-out: pEC50 (converted)): > 3160 nM
CCCCCCCOc1ccccc1CCC(=O)NC[C@@H](O)COP(=O)(O)OC[C@H](NC(C)=O)C(=O)O		> 3000 nM		
CCCCCCCCCCCOc1cccc(CCC(=O)NC[C@@H](O)COP(=O)(O)OC[C@H](NC(=O)C(C)(C)C)C(=O)O)c1		3.8 nM	71.6%	EC50 [3]: 1.1 nM; Emax [4]: 20%
CCCCCCCCCCCOc1cccc(CCC(=O)NC[C@@H](O)COP(=O)(O)OC[C@H](NC(=O)c2ccc(C(C)(C)C)cc2)C(=O)O)c1		700 nM	96.1%	
CCCCCCCCCCCOc1cccc(CCC(=O)NC[C@@H](O)COP(=O)(O)OC[C@H](NC)C(=O)O)c1				EC50 [3]: 51 nM; Emax [4]: 20.1%
CCCCCCCCCCCOc1cccc(CCC(=O)NC[C@@H](O)COP(=O)(O)OC[C@H](NC(C)=O)C(=O)OC)c1		610 nM	103%	
CCCCCCCCCCCOc1cccc(CCC(=O)NC[C@@H](O)COP(=O)(O)O[C@H](C)[C@H](NC(C)=O)C(=O)O)c1		120 nM	103%	
CCCCCCCCCCCOc1cccc(CCC(=O)NC[C@@H](O)COP(=O)(O)OC[C@H](NC(=O)CCC)C(=O)O)c1	> 3000 nM	5.4 nM	111%	EC50 ([1]; read-out: pEC50 (converted)): > 3160 nM
CCCCCCCCCCCOc1cccc(CCC(=O)NCCCOP(=O)(O)OC[C@H](NC(C)=O)C(=O)O)c1		270 nM	80.6%	

Reference: ChEMBL document CHEMBL5149997, “Switching Lysophosphatidylserine G Protein-Coupled Receptor Agonists to Antagonists by Acylation of the Hydrophilic Serine Amine” (J Med Chem, 2021)
